Measured values published in ChEMBL document CHEMBL1145563, “Monoglycerides from the brown alga Sargassum sagamianum: Isolation, synthesis, and biological activity” (Bioorg Med Chem Lett, 2008).

Assays:
[1] = biological target: T1, Phospholipase A2, membrane associated (Homo sapiens) (UniProt P14555); assay: Inhibition of sPLA2-2A at 10 uM by coupled enzyme assay
T1 sequence (whole entry): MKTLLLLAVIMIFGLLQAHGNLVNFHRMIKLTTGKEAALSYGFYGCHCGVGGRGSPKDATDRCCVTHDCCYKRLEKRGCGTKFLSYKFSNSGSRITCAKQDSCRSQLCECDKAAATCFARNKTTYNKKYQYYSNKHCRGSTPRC
In short: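 Phospholipase A2 activity measured by a coupled enzyme assay with DL-PC as substrate and lipoxygenase as the coupling enzyme. Percent inhibition given as mean of three experiments.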

[2] = biological target: T2, Prostaglandin G/H synthase 2 (Homo sapiens) (UniProt P35354); assay: Inhibition of COX2 at 50 uM
T2 sequence (whole entry): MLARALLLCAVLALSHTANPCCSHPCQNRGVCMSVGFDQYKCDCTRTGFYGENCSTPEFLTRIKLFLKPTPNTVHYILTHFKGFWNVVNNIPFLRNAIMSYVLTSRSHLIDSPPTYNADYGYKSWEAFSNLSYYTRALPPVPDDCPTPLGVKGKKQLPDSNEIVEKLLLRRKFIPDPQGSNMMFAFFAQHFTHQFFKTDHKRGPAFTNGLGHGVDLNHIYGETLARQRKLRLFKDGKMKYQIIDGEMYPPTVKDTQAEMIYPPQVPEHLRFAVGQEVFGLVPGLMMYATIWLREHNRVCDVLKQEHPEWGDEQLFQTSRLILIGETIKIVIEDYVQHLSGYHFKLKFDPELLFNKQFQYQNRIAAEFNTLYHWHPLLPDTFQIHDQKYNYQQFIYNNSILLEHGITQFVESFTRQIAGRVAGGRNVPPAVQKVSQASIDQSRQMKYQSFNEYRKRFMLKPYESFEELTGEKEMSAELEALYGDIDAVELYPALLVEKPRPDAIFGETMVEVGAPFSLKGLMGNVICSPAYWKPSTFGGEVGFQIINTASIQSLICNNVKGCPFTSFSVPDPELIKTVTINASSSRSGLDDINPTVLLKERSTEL
In short: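 COX-2 activity followed as PGE2 in the medium, measured in triplicate by enzyme immunoassay: samples, enzymatic tracer and specific antiserum incubated overnight at 4 °C, plates washed, Ellman's reagent added, absorbance at 414 nm read after 1–3 h. PGE2 read from a 50–0.39 pg/mL standard curve. Percent inhibition given as mean of three experiments.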

Structure (SMILES)	inhibition [1]	inhibition [2]
CC/C=C\C/C=C\C/C=C\CCCCCCCC(=O)OCC(O)CO (stereo unspecified)	32%	
CCCCC/C=C/C/C=C\CCCCCCCC(=O)OCC(O)CO (stereo unspecified)	38.1%	20.5%
CC/C=C/C/C=C/C/C=C\C/C=C/CCCCC(=O)OC[C@@H](O)CO	26.1%	35.6%
CCCCCCCCCCCCCCCCCC(=O)OCC(O)CO (stereo unspecified)	32.8%	16.5%
CCCCC/C=C/C/C=C\C/C=C/C/C=C/CCCC(=O)OCC(O)CO (stereo unspecified)	33.6%	
CC/C=C/C/C=C/C/C=C/C/C=C\C/C=C/CCCCCC(=O)OCC(O)CO (stereo unspecified)	37.4%	92.9%
CCCCCCCC/C=C\CCCCCCCC(=O)OCC(O)CO (stereo unspecified)	60.6%	24.7%
CCCCC/C=C\C/C=C\C/C=C\CCCCC(=O)OCC(O)CO (stereo unspecified)	38.8%	-6.5%
CCCCC/C=C/C/C=C/C/C=C\C/C=C/CCCCCC(=O)OCC(O)CO (stereo unspecified)	37.9%	86.8%
CCCCC/C=C/C/C=C\C/C=C/CCCCCCC(=O)OCC(O)CO (stereo unspecified)	53.9%	
CC/C=C/C/C=C/C/C=C/C/C=C\C/C=C/C/C=C/CCC(=O)OCC(O)CO (stereo unspecified)	41.7%	74.2%
CC/C=C/C/C=C/C/C=C\C/C=C/C/C=C/CCCC(=O)OCC(O)CO (stereo unspecified)	37.4%	71.9%
